In ChEMBL document CHEMBL5329183, “Naphthylthiazoles: a class of broad-spectrum antifungals” (RSC Med Chem, 2023):
Converted amounts (≈) assume the structure as drawn.

Key:
[1] = Selectivity ratio of CC50 for cytotoxicity against African green monkey Vero cells to MIC for antifungal activity against Cryptococcus gattii NR 43216; format: toxicity, cell-based
[2] = Selectivity ratio of CC50 for cytotoxicity against African green monkey Vero cells to MIC for antifungal activity against Cryptococcus neoformans NR 48770; format: toxicity, cell-based
[3] = Selectivity ratio of CC50 for cytotoxicity against African green monkey Vero cells to MIC for antifungal activity against Cryptococcus neoformans NR 48767; format: toxicity, cell-based
[4] = Selectivity ratio of CC50 for cytotoxicity against human Caco-2 cells to MIC for antifungal activity against Cryptococcus gattii NR 43213; format: toxicity, cell-based
[5] = Antifungal activity against Cryptococcus gattii NR 43209 assessed as inhibition of fungal growth incubated for 48 hrs by broth microdilution method; format: functional, Cryptococcus gattii VGI
Method in brief: (§1)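 Broth microdilution per CLSI guidelines against clinical isolates, incubated at 35 °C for 24 h (Candida, Aspergillus) or 48 h (Cryptococcus). MIC was the lowest concentration giving 50% growth inhibition.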

[6] = Selectivity ratio of CC50 for cytotoxicity against African green monkey Vero cells to MIC for antifungal activity against Cryptococcus neoformans NR 48771; format: toxicity, cell-based
[7] = Antifungal activity against Cryptococcus gattii NR 43210 assessed as inhibition of fungal growth incubated for 48 hrs by broth microdilution method; format: functional, Cryptococcus gattii VGI; method in brief: as §1
[8] = Antibacterial activity against Lactobacillus crispatus HM370 assessed as inhibition of bacterial growth; format: toxicity
Aspergillus fumigatus [9] = assay: Antifungal activity against Aspergillus fumigatus NR 35303 assessed as inhibition of fungal growth incubated for 24 hrs by broth microdilution method; format: functional; method in brief: as §1
Vero = assay: Cytotoxicity against African green monkey Vero cells assessed as inhibition of cell viability at 128 ug/ml incubated for 2 hrs by MTS assay; format: toxicity, cell-based; conditions: chlorocebus sabaeus, dose 128 µg/ml
Method in brief: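 Vero cells were grown in MEM with 10% FBS, 1 mM sodium pyruvate and penicillin–streptomycin, then exposed to compounds for 2 h at 37 °C, 5% CO2, in triplicate. MTS was added for 3 h and OD490 read. Viability was expressed as % of DMSO-matched controls (mean ± SD).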

[10] = Selectivity ratio of CC50 for cytotoxicity against human Caco-2 cells to MIC for antifungal activity against Cryptococcus neoformans NR 41300; format: toxicity, cell-based
Cryptococcus neoformans [11] = assay: Antifungal activity against Cryptococcus neoformans NR 41300 assessed as inhibition of fungal growth incubated for 48 hrs by broth microdilution method; format: functional
Method in brief: (§2)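 Clinical isolate; CLSI broth microdilution over a range of concentrations (media listed: RPMI 1640, MOPS, YPD). MIC read as lowest concentration inhibiting growth by 50% after 48 h incubation at 35 °C.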

Escherichia coli = assay: Antibacterial activity against wild type Escherichia coli BW25113 assessed as inhibition of bacterial growth; format: functional
Aspergillus fumigatus [12] = assay: Antifungal activity against Aspergillus fumigatus NR 35304 assessed as inhibition of fungal growth incubated for 24 hrs by broth microdilution method; format: functional; method in brief: as §1
Cryptococcus neoformans [13] = assay: Anti-cryptococcal activity against Cryptococcus neoformans NR 41300 infected in mouse J774 cells assessed as log reduction of intracellular fungal colony forming unit at 4 ug/ml measured after 24 hrs; format: functional; conditions: dose 4 µg/ml
Method in brief: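 C. neoformans NR-41300 was grown 48 h in YPD, washed, and used to infect J774 macrophages at MOI ~100:1 for 1 h, followed by PBS washes. Compounds at 4 μg mL−1 (triplicate) were applied for 22 h at 37 °C, 5% CO2. Extracellular yeast were killed with amphotericin B 1 μg mL−1 for 1 h. Cells were lysed in 0.1% Triton X-100 and plated on YPD agar for 48 h at 37 °C; readout log10 CFU mL−1.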

[14] = Selectivity ratio of CC50 for cytotoxicity against African green monkey Vero cells to MIC for antifungal activity against Cryptococcus gattii NR 43214; format: toxicity, cell-based
[15] = Antibacterial activity against Lactobacillus casei HM334 assessed as inhibition of bacterial growth; format: toxicity; conditions: lacticaseibacillus casei
[16] = Selectivity ratio of CC50 for cytotoxicity against human Caco-2 cells to MIC for antifungal activity against Cryptococcus gattii NR 43209; format: toxicity, cell-based
[17] = Selectivity ratio of CC50 for cytotoxicity against African green monkey Vero cells to MIC for antifungal activity against Cryptococcus neoformans NR 41300; format: toxicity, cell-based
[18] = Selectivity ratio of CC50 for cytotoxicity against human Caco-2 cells to MIC for antifungal activity against Cryptococcus neoformans NR 48770; format: toxicity, cell-based
[Candida] auris [19] = Antifungal activity against Candida auris 381 assessed as inhibition of fungal growth incubated for 24 hrs by broth microdilution method; format: functional; conditions: Candidozyma auris
Method in brief: (§3)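 Clinical isolate; CLSI broth microdilution over a range of concentrations (media listed: RPMI 1640, MOPS, YPD). MIC taken as lowest concentration giving 50% growth inhibition after 24 h at 35 °C.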

[20] = Selectivity ratio of CC50 for cytotoxicity against African green monkey Vero cells to MIC for antifungal activity against Cryptococcus neoformans NR 41299; format: toxicity, cell-based
[21] = Antifungal activity against Cryptococcus gattii NR 43213 assessed as inhibition of fungal growth incubated for 48 hrs by broth microdilution method; format: functional, Cryptococcus gattii VGI; method in brief: as §1
Nakaseomyces glabratus = assay: Antifungal activity against Candida glabrata ATCC 66032 assessed as inhibition of fungal growth incubated for 24 hrs by broth microdilution method; format: functional; method in brief: as §3
Lactobacillus gasseri = assay: Antibacterial activity against Lactobacillus gasseri HM400 assessed as inhibition of bacterial growth; format: toxicity, organism-based
J774 = assay: Cytotoxicity against mouse J774 cells assessed as reduction in cell viability at 64 ug/ml measured after 24 hrs by MTS assay; format: toxicity, cell-based; conditions: j774, 24 h, dose 64 µg/ml
Method in brief: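 J774 murine macrophages were grown in DMEM with 10% FBS and exposed to compounds for 24 h at 37 °C, 5% CO2. After 3 h with MTS, OD490 was read. Viability was expressed relative to DMSO-matched controls.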

[22] = Selectivity ratio of CC50 for cytotoxicity against human Caco-2 cells to MIC for antifungal activity against Cryptococcus neoformans NR 48767; format: toxicity, cell-based
Candida parapsilosis = assay: Antifungal activity against Candida parapsilosis ATCC 22019 assessed as inhibition of fungal growth incubated for 24 hrs by broth microdilution method; format: functional; conditions: Lodderomyces parapsilosis; method in brief: as §3
[23] = Antifungal activity against Cryptococcus gattii NR 43216 assessed as inhibition of fungal growth incubated for 48 hrs by broth microdilution method; format: functional, Cryptococcus gattii VGI; method in brief: as §1
Cryptococcus neoformans [24] = assay: Antifungal activity against Cryptococcus neoformans NR 48767 assessed as inhibition of fungal growth incubated for 48 hrs by broth microdilution method; format: functional; method in brief: as §2
[25] = Apparent permeability of the compound measured after 4 hrs by PAMPA assay; format: ADME
Method in brief: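 PAMPA: compound was placed in pH 6.5 donor buffer across a lipid-pretreated PVDF filter from pH 7.4 acceptor buffer, and incubated 4 h at ambient temperature. Donor and acceptor amounts at start and end were measured by UV absorbance to give apparent permeability.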

[Candida] auris [26] = Antifungal activity against Candida auris 382 assessed as inhibition of fungal growth incubated for 24 hrs by broth microdilution method; format: functional; conditions: Candidozyma auris; method in brief: as §3
[27] = Selectivity ratio of CC50 for cytotoxicity against African green monkey Vero cells to MIC for antifungal activity against Cryptococcus gattii NR 43213; format: toxicity, cell-based
[28] = Selectivity ratio of CC50 for cytotoxicity against human Caco-2 cells to MIC for antifungal activity against Cryptococcus gattii NR 43214; format: toxicity, cell-based

Row | SMILES | selectivity ratio [1] | selectivity ratio [2] | selectivity ratio [3] | selectivity ratio [4] | MIC [5] | selectivity ratio [6] | MIC [7] | MIC [8] | MIC (Aspergillus fumigatus [9]) | Activity (Vero) | selectivity ratio [10] | MIC (Cryptococcus neoformans [11]) | MIC (Escherichia coli) | MIC (Aspergillus fumigatus [12]) | Activity (Cryptococcus neoformans [13]) | selectivity ratio [14] | MIC [15] | selectivity ratio [16] | selectivity ratio [17] | selectivity ratio [18] | further results
1 | Cc1nc(-c2ccc3ccccc3c2)sc1-c1nnc(N[C@@H]2CCCC[C@@H]2N)o1 (relative stereo) | 64 | 64 | 64 | 64 | 1 µg/mL (≈ 2.47 µM) | 64 | 1 µg/mL (≈ 2.47 µM) | > 128 µg/mL | 8 µg/mL (≈ 19.7 µM) | Non-Toxic | 64 | 1 µg/mL (≈ 2.47 µM) | > 64 µg/mL | 4 µg/mL (≈ 9.86 µM) | 1.04 log10CFU/ml | 64 | 128 µg/mL (≈ 316 µM) | 64 | 64 | 64 | MIC ([Candida] auris [19]): 2 µg/mL (≈ 4.93 µM); selectivity ratio [20]: 64; MIC [21]: 2 µg/mL (≈ 4.93 µM); MIC (Nakaseomyces glabratus): 1 µg/mL (≈ 2.47 µM); MIC (Lactobacillus gasseri): > 128 µg/mL; Activity (J774): Non-Toxic; selectivity ratio [22]: 64; MIC (Candida parapsilosis): 1 µg/mL (≈ 2.47 µM); MIC [23]: 2 µg/mL (≈ 4.93 µM); MIC (Cryptococcus neoformans [24]): 2 µg/mL (≈ 4.93 µM); Papp at 4 h [25]: 26.3 ×10⁻⁶ cm/s; MIC ([Candida] auris [26]): 2 µg/mL (≈ 4.93 µM); selectivity ratio [27]: 64; selectivity ratio [28]: 64
2 | Cc1nc(-c2ccc3ccccc3c2)sc1-c1nnc(N[C@@H]2CCCC[C@H]2N)o1 (relative stereo) | 64 | 64 | 64 | 64 | 1 µg/mL (≈ 2.47 µM) | 64 | 1 µg/mL (≈ 2.47 µM) | > 128 µg/mL | 4 µg/mL (≈ 9.86 µM) | Non-Toxic | 64 | 1 µg/mL (≈ 2.47 µM) | > 64 µg/mL | 4 µg/mL (≈ 9.86 µM) | 0.66 log10CFU/ml | 64 | > 128 µg/mL | 64 | 64 | 64 | MIC ([Candida] auris [19]): 2 µg/mL (≈ 4.93 µM); selectivity ratio [20]: 64; MIC [21]: 2 µg/mL (≈ 4.93 µM); MIC (Nakaseomyces glabratus): 1 µg/mL (≈ 2.47 µM); MIC (Lactobacillus gasseri): > 128 µg/mL; Activity (J774): Non-Toxic; selectivity ratio [22]: 64; MIC (Candida parapsilosis): 1 µg/mL (≈ 2.47 µM); MIC [23]: 2 µg/mL (≈ 4.93 µM); MIC (Cryptococcus neoformans [24]): 2 µg/mL (≈ 4.93 µM); Papp at 4 h [25]: 57.7 ×10⁻⁶ cm/s; MIC ([Candida] auris [26]): 2 µg/mL (≈ 4.93 µM); selectivity ratio [27]: 64; selectivity ratio [28]: 64
